Values after ≈ are worked out from the molar mass of the structure shown. Active and inactive are the calls of the source. The rule behind the calls is not given here.
Assays:
Plasmodium falciparum [1] = assay: Anti-plasmodial activity against chloroquine-sensitive Plasmodium falciparum NF54 by [3H]-hypoxanthine incorporation assay; type: functional
Outline: (§1)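 P. falciparum asexual blood-stage growth inhibition by [3H]hypoxanthine incorporation; chloroquine and artesunate run as reference drugs in every experiment; IC50 given as mean of ≥2 independent experiments.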

[2] = Kinetic solubility of the compound in FaSSIF at pH 6.5 after 2 hrs by shake flask method; type: physicochemical; conditions: read-out: Kinetic_solubility
[3] = Metabolic stability in Balb/c mouse liver microsomes assessed as compound remaining at 1 uM in presence of NADPH after 30 mins by LC-MS/MS analysis; type: ADME, microsome; conditions: read-out: Stability
Outline: (§2)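 Mouse and human liver microsomes; % compound remaining after 30 min.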

[4] = Metabolic stability in human liver microsomes assessed as compound remaining at 1 uM in presence of NADPH after 30 mins by LC-MS/MS analysis; type: ADME, microsome; conditions: read-out: Stability; outline: as §2
Plasmodium falciparum [5] = assay: Anti-plasmodial activity against chloroquine-sensitive Plasmodium falciparum NF54 late 4/5 stage gametocytes assessed as reduction in ATP levels after 24 hrs by BacTiter-Glo reagent based bioluminescence assay; type: functional; conditions: NF54, 24 h
Plasmodium falciparum [6] = assay: Ratio of IC50 for chloroquine-sensitive Plasmodium falciparum NF54 early 2/3 stage gametocytes to IC50 for chloroquine-sensitive Plasmodium falciparum NF54 late 4/5 stage gametocytes; type: functional
Outline: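 Early (stage II/III) and late (stage IV/V) gametocytes tested in parallel luciferase reporter assays; stage preference = EG IC50/LG IC50.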

Plasmodium berghei [7] = assay: Antimalarial activity against GFP-fused Plasmodium berghei ANKA liver stage infected in HuH7 cells pretreated for 1 hr followed by parasite infection after 48 hrs by luciferase reporter gene assay; type: functional, cell-based; conditions: Huh-7
Huh-7 = assay: Cytotoxicity against human HuH7 cells at 1 to 10 uM after 48 hrs by Alamarblue assay; type: cell-based; conditions: huh-7, 48 h
Plasmodium berghei [8] = assay: Antimalarial activity against GFP-fused Plasmodium berghei ANKA liver stage infected in HuH7 cells pretreated for 1 hr followed by parasite infection at 1 uM after 48 hrs by luciferase reporter gene assay; type: functional, cell-based
Plasmodium falciparum [9] = assay: Anti-plasmodial activity against multidrug resistant Plasmodium falciparum K1 by [3H]-hypoxanthine incorporation assay; type: functional; outline: as §1
CHO = assay: Cytotoxicity against CHO cells after by MTT assay; type: cell-based; conditions: Cricetulus griseus
[10] = Selectivity index, ratio of IC50 for CHO cells to IC50 for chloroquine-sensitive Plasmodium falciparum NF54; type: toxicity; conditions: hamster, read-out: Ratio IC50
Outline: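 Selectivity index = IC50 CHO / IC50 PfNF54.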

Plasmodium falciparum [11] = assay: Ratio of IC50 for chloroquine-sensitive Plasmodium falciparum NF54 after 24 hrs to IC50 for chloroquine-sensitive Plasmodium falciparum NF54 after 72 hrs; type: functional
Plasmodium berghei [12] = assay: Antimalarial activity against GFP-fused Plasmodium berghei ANKA infected in mouse assessed as reduction in parasitemia at 50 mg/kg, po administered once daily for 4 days by flow cytometry relative to control; type: functional; design: scale not given: the % may be the effect or the level left
Outline: (§3)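 P. berghei-infected mice, 3 per group. Compound formulated in 90/10 Tween80/ethanol (v/v), diluted 10-fold with water, given orally once daily at 4, 24, 48 and 72 h post-infection. Outcomes: % parasitemia reduction versus untreated control, mean survival days, and cured/infected. Mice with <40% reduction euthanized on day 4.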

Plasmodium berghei [13] = assay: Antimalarial activity against GFP-fused Plasmodium berghei ANKA infected in mouse assessed as mouse mean survival days at 50 mg/kg, po administered once daily for 4 days; type: functional
Outline: (§4)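 P. berghei-infected mice (n=3 per dose) dosed orally once daily on 4 consecutive days at 4, 24, 48 and 72 h after infection; compound in 90/10 Tween80/ethanol (v/v) diluted 10-fold with water. Read-outs were % parasitemia reduction, mean survival time in days and cure; mice with <40% parasitemia reduction euthanized on day 4.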

Plasmodium berghei [14] = assay: Antimalarial activity against GFP-fused Plasmodium berghei ANKA infected in mouse assessed as protection against parasitemia at 50 mg/kg, po administered once daily for 4 days measured 30 days post infection by light microscopy; type: functional, organism-based; outline: as §3
Ferriprotoporphyrin IX = assay: Inhibition of beta hematin formation in water/NP40/DMSO solution after 5 hrs
Plasmodium falciparum [15] = assay: Anti-plasmodial activity against chloroquine-sensitive Plasmodium falciparum NF54 late 4/5 stage gametocytes after 48 hrs by luciferin-luciferase reaction based bioluminescence assay; type: functional; conditions: NF54, 48 h
Plasmodium berghei [16] = assay: Antimalarial activity against GFP-fused Plasmodium berghei ANKA infected in mouse assessed as reduction in parasitemia at 3 mg/kg, po administered once daily for 4 days by flow cytometry relative to control; type: functional; design: scale not given: the % may be the effect or the level left; outline: as §3
Plasmodium berghei [17] = assay: Antimalarial activity against GFP-fused Plasmodium berghei ANKA infected in mouse assessed as reduction in parasitemia at 30 mg/kg, po administered once daily for 4 days by flow cytometry relative to control; type: functional; design: scale not given: the % may be the effect or the level left; outline: as §3
Plasmodium berghei [18] = assay: Antimalarial activity against GFP-fused Plasmodium berghei ANKA infected in mouse assessed as reduction in parasitemia at 10 mg/kg, po administered once daily for 4 days by flow cytometry relative to control; type: functional; design: scale not given: the % may be the effect or the level left; outline: as §3
Plasmodium berghei [19] = assay: Antimalarial activity against GFP-fused Plasmodium berghei ANKA infected in mouse assessed as mouse mean survival days at 30 mg/kg, po administered once daily for 4 days; type: functional; outline: as §4
Plasmodium berghei [20] = assay: Antimalarial activity against GFP-fused Plasmodium berghei ANKA infected in mouse assessed as mouse mean survival days at 3 mg/kg, po administered once daily for 4 days; type: functional; outline: as §4
Plasmodium berghei [21] = assay: Antimalarial activity against GFP-fused Plasmodium berghei ANKA infected in mouse assessed as mouse mean survival days at 10 mg/kg, po administered once daily for 4 days; type: functional; outline: as §4
Plasmodium berghei [22] = assay: Antimalarial activity against GFP-fused Plasmodium berghei ANKA infected in mouse assessed as protection against parasitemia at 3 mg/kg, po administered once daily for 4 days measured 30 days post infection by light microscopy; type: functional, organism-based; outline: as §3
Plasmodium berghei [23] = assay: Antimalarial activity against GFP-fused Plasmodium berghei ANKA infected in mouse assessed as protection against parasitemia at 10 mg/kg, po administered once daily for 4 days measured 30 days post infection by light microscopy; type: functional, organism-based; outline: as §3
[24] = Half life in C57/Bl6 mouse at 2.5 mg/kg, iv by LC-MS method; type: ADME, organism-based; conditions: in vivo
Outline: (§5)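 Mice (n=3) given a single intravenous dose of 2.5 mg/kg in dimethylacetamide:polyethylene glycol:propylene glycol/ethanol (4:1) at 1:3:6; 24 h sampling. Parameters were fitted by nonlinear mixed-effects two-compartment model with first-order elimination.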

[25] = Half life in C57/Bl6 mouse at 10 mg/kg, po administered via gavage by LC-MS method; type: ADME, organism-based; conditions: in vivo
Outline: (§6)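 Mice (n=3) given a single oral dose of 10 mg/kg as a suspension in […] HPMC; plasma sampled over 24 h. Parameters were estimated by nonlinear mixed-effects modelling with a two-compartment disposition model, first-order absorption and elimination.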

[26] = Cmax in C57/Bl6 mouse at 10 mg/kg, po administered via gavage by LC-MS method; type: ADME, organism-based; design: dose 10 mg/kg, route oral; conditions: in vivo; outline: as §6
[27] = Tmax in C57/Bl6 mouse at 10 mg/kg, po administered via gavage by LC-MS method; type: ADME, organism-based; conditions: in vivo; outline: as §6
[28] = Volume of distribution in C57/Bl6 mouse at 2.5 mg/kg, iv by LC-MS method; type: ADME, organism-based; conditions: in vivo; outline: as §5
[29] = Clearance in C57/Bl6 mouse at 2.5 mg/kg, iv by LC-MS method; type: ADME, organism-based; conditions: in vivo; outline: as §5
Mus musculus [30] = assay: AUC (0 to infinity) in C57/Bl6 mouse at 2.5 mg/kg, iv by LC-MS method; type: ADME, organism-based; design: dose 2.5 mg/kg, time infinity, route intravenous; conditions: in vivo; outline: as §5
Mus musculus [31] = assay: AUC (0 to infinity) in C57/Bl6 mouse at 10 mg/kg, po administered via gavage by LC-MS method; type: ADME, organism-based; design: dose 10 mg/kg, route oral, time infinity; conditions: in vivo; outline: as §6
[32] = Oral bioavailability in C57/Bl6 mouse at 10 mg/kg administered via gavage by LC-MS method; type: ADME, organism-based; conditions: in vivo; outline: as §6

| SMILES | IC50 (Plasmodium falciparum [1]) [nM] | solubility kinetic at 2 h [2] [µM] | remaining at 0.5 h, 1 µM [3] [%] | remaining at 0.5 h, 1 µM [4] [%] | IC50 (Plasmodium falciparum [5]) [nM] | Ratio IC50 (Plasmodium falciparum [6]) | Activity (Huh-7) | IC50 (Plasmodium falciparum [9]) [nM] | IC50 (CHO) [nM] | selectivity ratio [10] | Ratio IC50 (Plasmodium falciparum [11]) | Activity (Plasmodium berghei [12]) [%] | MSD (Plasmodium berghei [13]) [days] | further results |
| --- | --- | --- | --- | --- | --- | --- | --- | --- | --- | --- | --- | --- | --- | --- |
| CCNCCNc1c(C)c(-c2ccc(C(F)(F)F)cc2)c(C#N)c2nc3ccccc3n12 | 1280 | < 5 | 80 | 85 | 2570 | 0.8 | Non-Toxic | – | – | – | – | – | – | IC50 (Plasmodium berghei [7]): 2850 nM; Activity (Plasmodium berghei [8]): Active |
| CCN(CC)CCCC(C)Nc1cc(-c2ccc(C(F)(F)F)cc2)c(C#N)c2nc3ccccc3n12 (stereo not given) | 690 | 85 (≈ 42 µg/mL) | 32 | 53 | 3020 | 0.7 | Non-Toxic | 400 | 2910 | 4 | <1.5 | – | – | – |
| CCNCCNc1cc(-c2ccc(C(F)(F)F)cc2)c(C#N)c2nc3cccc(Cl)c3n12 | 140 | 10 (≈ 4.58 µg/mL) | 93 | 89 | – | – | – | 260 | 1630 | 5 | – | 85 | 7 | Activity (Plasmodium berghei [14]): inactive |
| CCNCCNc1cc(-c2ccc(C(F)(F)F)cc2)c(C#N)c2nc3cc(Cl)ccc3n12 | 30 | – | 75 | 87 | – | 1.1 | Non-Toxic | 30 | 8710 | 362 | 1.5 - 2 | – | – | IC50 (Ferriprotoporphyrin IX): < 45000 nM; IC50 (Plasmodium falciparum [15]): 820 nM |
| CCNCCNc1cc(-c2ccc(C(F)(F)F)cc2)c(C#N)c2nc3cc(Cl)cc(Cl)c3n12 | 30 | 20 (≈ 9.85 µg/mL) | 87 | 87 | – | 1.2 | Non-Toxic | 40 | 11200 | 431 | – | 98 | 30 | Activity (Plasmodium berghei [16]): 99.4%; Activity (Plasmodium berghei [17]): 99.4%; Activity (Plasmodium berghei [18]): 99.4%; MSD (Plasmodium berghei [19]): 30 days; MSD (Plasmodium berghei [20]): 16 days; MSD (Plasmodium berghei [21]): 18 days; Activity (Plasmodium berghei [14]): Active; Activity (Plasmodium berghei [22]): inactive; Activity (Plasmodium berghei [23]): inactive; half-life [24]: 21 h; half-life [25]: 21 h; Cmax [26]: 220 nM; Tmax [27]: > 10 h; Vd [28]: 19 L/kg; clearance [29]: 11 mL/min/kg; AUC (Mus musculus [30]): 9.52 µM·h; AUC (Mus musculus [31]): 11.4 µM·h; bioavailability [32]: 30%; IC50 (Plasmodium falciparum [15]): 1440 nM |
| N#Cc1c(-c2ccc(C(F)(F)F)cc2)cc(NC2CCNCC2)n2c1nc1ccccc12 | 360 | – | 65 | 99 | 1160 | 1.6 | Non-Toxic | 820 | 16500 | 46 | – | – | – | IC50 (Plasmodium berghei [7]): 3310 nM; Activity (Plasmodium berghei [8]): Active |
| CCNCCNc1cc(-c2cccc(F)c2)c(C#N)c2nc3ccccc3n12 | 380 | 25 (≈ 9.34 µg/mL) | 100 | 89 | 3630 | 1.2 | Non-Toxic | 1000 | 5180 | 13 | <1.5 | 61 | 24 | – |

— ChEMBL document CHEMBL3994624, “Antimalarial Pyrido[1,2-a]benzimidazoles: Lead Optimization, Parasite Life Cycle Stage Profile, Mechanistic Evaluation, Killing Kinetics, and in Vivo Oral Efficacy in a Mouse Model” (J Med Chem, 2017)
